*1 amine or outer side, *2 acyl side, *3 side chain or, on linkers, in order; H or OH if unused. Where a SMILES comes first, the peptide text is derived from it. Bridges are numbered along the chain shown (N, C = ends). Biphenyl(4,4'-CH2)2 = c1cc(-c2ccc(C[*:2])cc2)ccc1C[*:1]; mXylylene = c1cc(C[*:1])cc(C[*:2])c1; oXylylene = c1ccc(C[*:2])c(C[*:1])c1; pXylylene = c1cc(C[*:2])ccc1C[*:1]
Legend:
[1] = system: human colon cancer cell line (HCT116); assay: CCK8 cell proliferation assay, HCT116; format: cell-based; conditions: read-out: IC50 (μM) HCT116; CCK8, 48 h peptide treatment, 0.78–25 μM, OD 450 nm
In short: (§1)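 Cells kept in DMEM with 10% FBS and 1% penicillin-streptomycin at 37 °C, 5% CO2. Seeded at 3 × 10^3 cells/well and grown for 24 h. Treated with or without peptide (0.78, 1.56, 3.125, 6.25, 12.5, 25 μM) for 48 h. Medium then switched to serum-free; CCK-8 added 10 μL/well for 1 h at 37 °C. OD read at 450 nm; IC50 obtained by curve fitting.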

[2] = system: human breast cancer cell line (MCF-7); assay: CCK8 cell proliferation assay, MCF-7; format: cell-based; conditions: read-out: IC50 (μM) MCF-7; CCK8, 48 h peptide treatment, 0.78–25 μM, OD 450 nm
In short: as §1

glioma cell line (U87) = assay: CCK8 cell proliferation assay, U87; format: cell-based, human; conditions: read-out: IC50 (μM) U87; CCK8, 48 h peptide treatment, 0.78–25 μM, OD 450 nm
In short: as §1

MCF-7 cells [3] = assay: Annexin V-FITC/PI apoptosis assay by flow cytometry; format: cell-based, human; conditions: MCF-7, 10 μM peptide
MCF-7 cells [4] = assay: In vitro transwell migration assay; format: cell-based, human; conditions: MCF-7, transwell 8 μm pore, 48 h, compared with control group, n = 3
MCF-7 cells [5] = assay: Calcein-AM/PI cell viability staining; format: cell-based, human; conditions: MCF-7, 10 μM peptide, 24 hours
In short: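 MCF-7 seeded at 5 × 10^3 cells/well and held at 37 °C for 24 h. Peptide added at a final 10 μM for another 24 h. Cells stained with a PBS working solution of calcein-AM (2 μM) and PI (4.5 μM) at 37 °C for 15 min. Live/dead fluorescence imaged on a high-content screening system.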

Row | SMILES | IC50 [1] [µM] | IC50 [2] [µM] | IC50 (glioma cell line (U87)) [µM] | Number of apoptotic cells versus Ascaphin-8 and normal medium (MCF-7 cells [3]) | Migration through the polycarbonate membrane (MCF-7 cells [4]) | Calcein-AM/PI fluorescence of cells (MCF-7 cells [5])
1 | CC(C)C[C@H](NC(=O)[C@H](CC(C)C)NC(=O)[C@H](CC(=O)O)NC(=O)[C@H](CCCCN)NC(=O)[C@H](Cc1ccccc1)NC(=O)CN)C(=O)N[C@@H](CCCCN)C(=O)NCC(=O)N[C@@H](C)C(=O)N[C@@H](C)C(=O)N[C@@H](CCCCN)C(=O)N[C@H]1CSCc2cccc(c2)CSC[C@@H](C(=O)N[C@H](C(=O)N[C@@H](CC(C)C)C(=O)N[C@@H](Cc2ccccc2)C(N)=O)C(C)C)NC(=O)[C@H](CCCCN)NC(=O)[C@H](C(C)C)NC(=O)[C@H](CC(C)C)NC1=O [Peptide A8-3-m] (H-GFKDLLKGAAKCLVKCVLF-NH2; linker 12-16 via mXylylene) | 9.21 | 7.8 | 8.69 |  |  | 
2 | CC(C)C[C@H](NC(=O)[C@H](CC(C)C)NC(=O)[C@H](CC(=O)O)NC(=O)[C@H](CCCCN)NC(=O)[C@H](Cc1ccccc1)NC(=O)CN)C(=O)N[C@@H](CCCCN)C(=O)NCC(=O)N[C@@H](C)C(=O)N[C@@H](C)C(=O)N[C@@H](CCCCN)C(=O)N[C@H]1CSCc2ccccc2CSC[C@@H](C(=O)N[C@H](C(=O)N[C@@H](CC(C)C)C(=O)N[C@@H](Cc2ccccc2)C(N)=O)C(C)C)NC(=O)[C@H](CCCCN)NC(=O)[C@H](C(C)C)NC(=O)[C@H](CC(C)C)NC1=O [Peptide A8-3-o] (H-GFKDLLKGAAKCLVKCVLF-NH2; linker 12-16 via oXylylene) | 7.68 | 6.03 | 9.28 |  |  | 
3 | CC(C)C[C@H](NC(=O)[C@H](CC(C)C)NC(=O)[C@H](CC(=O)O)NC(=O)[C@H](CCCCN)NC(=O)[C@H](Cc1ccccc1)NC(=O)CN)C(=O)N[C@@H](CCCCN)C(=O)NCC(=O)N[C@@H](C)C(=O)N[C@@H](C)C(=O)N[C@@H](CCCCN)C(=O)N[C@H]1CSCc2ccc(cc2)CSC[C@@H](C(=O)N[C@H](C(=O)N[C@@H](CC(C)C)C(=O)N[C@@H](Cc2ccccc2)C(N)=O)C(C)C)NC(=O)[C@H](CCCCN)NC(=O)[C@H](C(C)C)NC(=O)[C@H](CC(C)C)NC1=O [Peptide A8-3-p] (H-GFKDLLKGAAKCLVKCVLF-NH2; linker 12-16 via pXylylene) | 11.2 | 11.7 | 14.4 |  |  | 
4 | CC(C)C[C@@H]1NC(=O)[C@H](C)NC(=O)[C@H](CCCCN)NC(=O)[C@H](C)NC(=O)[C@@H](NC(=O)CNC(=O)[C@H](CCCCN)NC(=O)[C@H](CC(C)C)NC(=O)[C@H](CC(C)C)NC(=O)[C@H](CC(=O)O)NC(=O)[C@H](CCCCN)NC(=O)[C@H](Cc2ccccc2)NC(=O)CN)CSCc2ccc(cc2)-c2ccc(cc2)CSC[C@@H](C(=O)N[C@H](C(=O)N[C@@H](CC(C)C)C(=O)N[C@@H](Cc2ccccc2)C(N)=O)C(C)C)NC(=O)[C@H](CCCCN)NC(=O)[C@H](C(C)C)NC1=O [Peptide A8-4-Dp] (H-GFKDLLKGCAKALVKCVLF-NH2; linker 9-16 via Biphenyl(4,4'-CH2)2) | 3.03 | 2.99 | 3.63 | significantly higher | rarely migrated | a large amount of red fluorescence

Reference: article PMC10318414 (RSC Advances, 2023)
